Molecules are shown by their SMILES. pIC50: −log10 of the molar value.

As usually defined, the pIC50 is the negative decadic logarithm of the IC50, by convention in mol/L.

For assay [1], the system named is WI-38. The assay is described as follows: Cytotoxicity against human WI-38 cells assessed as reduction in cell viability after 48 hrs by MTT assay. Particulars: WI-38, 48 h. Type of assay: cell-based. In outline: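 Cells from ATCC grown in DMEM with 10% FBS, insulin and 1% penicillin-streptomycin. Plated at 1.2-1.8 × 10,000 cells/well for 24 h, then exposed to compounds in DMSO vehicle for 48 h. MTT 0.5 mg/ml added for 2 h; absorbance read at 570 nm. Experiments run in triplicate.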
Background: Formazan colour is commonly taken as a measure of viable cells.

Assay [2] relates to Mus musculus. The assay is described as follows: Anticonvulsant activity against mouse model of LiCa/pilocarpine-induced status epilepticus assessed as mean power frequency at 20 mg/kg, po for 10 days by EEG method relative to control. To be noted: time 10 day. Type of assay: functional. The method, boiled down: (§1)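 Male mice (20-30 g), five per group, dosed orally once daily for 10 days. Status epilepticus was then induced with LiCa (3 mEq/kg i.p.), atropine sulfate (1 mg/kg i.p.) 30 min before pilocarpine, and pilocarpine HCl (300 mg/kg i.p.) 2 h after LiCa. Normal controls received oral distilled water. Comparators were untreated SE, phenytoin and lamotrigine. One-way ANOVA with Tukey post-hoc; mean ± SD.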

In assay [3] the test system is Mus musculus. The assay is described as follows: Anticonvulsant activity against mouse model of LiCa/pilocarpine-induced status epilepticus assessed as spectral edge frequency at 20 mg/kg, po for 10 days by EEG method relative to control. Type of assay: functional. Particulars: time 10 day. In outline: as §1
The subject of assay [4] is Mus musculus. Description: Anticonvulsant activity against mouse model of LiCa/pilocarpine-induced status epilepticus assessed as total power at 20 mg/kg, po for 10 days by EEG method relative to control. Particulars: time 10 day. Type of assay: functional. In outline: as §1
Assay [5] has as its system Mus musculus. Description: Anticonvulsant activity against mouse model of LiCa/pilocarpine-induced status epilepticus assessed as amplitude at 20 mg/kg, po for 10 days by EEG method relative to control. Type of assay: functional. Particulars: time 10 day. In outline: as §1
The test system of assay [6] is Mus musculus. Description: Anticonvulsant activity against mouse model of LiCa/pilocarpine-induced status epilepticus assessed as amplitude density at 20 mg/kg, po for 10 days by EEG method relative to control. Particulars: time 10 day. Type of assay: functional. The method, boiled down: as §1
The test system of assay [7] is Mus musculus. The assay is described as follows: Anticonvulsant activity against mouse model of LiCa/pilocarpine-induced status epilepticus assessed as power pV2 at 20 mg/kg, po for 10 days by EEG method relative to control. Type of assay: functional. Particulars: time 10 day. The method, boiled down:
as §1

Assay [8] has as its system Mus musculus. The assay is described as follows: Anticonvulsant activity against mouse model of LiCa/pilocarpine-induced status epilepticus assessed as total power density at 20 mg/kg, po for 10 days by EEG method relative to control. Type of assay: functional. To be noted: time 10 day. The method, boiled down: as §1
Assay [9] deals with Mus musculus. Description: Anticonvulsant activity against mouse model of LiCa/pilocarpine-induced status epilepticus assessed as delta at 20 mg/kg, po for 10 days by EEG method relative to control. Type of assay: functional. Particulars: time 10 day. The method, boiled down:
as §1

In assay [10] the test system is Mus musculus. Description: Anticonvulsant activity against mouse model of LiCa/pilocarpine-induced status epilepticus assessed as theta at 20 mg/kg, po for 10 days by EEG method relative to control. Type of assay: functional. Particulars: time 10 day. The method, boiled down:
as §1

The subject of assay [11] is Mus musculus. Description: Anticonvulsant activity against mouse model of LiCa/pilocarpine-induced status epilepticus assessed as alpha at 20 mg/kg, po for 10 days by EEG method relative to control. Particulars: time 10 day. Type of assay: functional. In outline: as §1
Assay [12] deals with Mus musculus. The assay is described as follows: Anticonvulsant activity against mouse model of LiCa/pilocarpine-induced status epilepticus assessed as MDA level in brain at 20 mg/kg, po for 10 days by calorimetric method relative to control. Type of assay: functional. To be noted: time 10 day. In outline: as §1
In assay [13] the test system is Mus musculus. The assay is described as follows: Anticonvulsant activity against mouse model of LiCa/pilocarpine-induced status epilepticus assessed as GSH level in brain at 20 mg/kg, po for 10 days by calorimetric method relative to control. Type of assay: functional. Particulars: time 10 day. The method, boiled down: as §1
The test system of assay [14] is Mus musculus. Description: Anticonvulsant activity against mouse model of LiCa/pilocarpine-induced status epilepticus assessed as GABA level in brain at 20 mg/kg, po for 10 days by ELISA relative to control. Type of assay: functional. Particulars: time 10 day. In outline:
as §1
A general note: In an ELISA, binding on a coated surface is turned into a signal by an enzyme label.

For assay [15], the system named is Mus musculus. Description: Anticonvulsant activity against mouse model of LiCa/pilocarpine-induced status epilepticus assessed as Glutamate level in brain at 20 mg/kg, po for 10 days by ELISA relative to control. Particulars: time 10 day. Type of assay: functional. The method, boiled down: as §1

As for `COc1ccc(/C=C2\N=C(c3ccc(C)cc3)N(C(=O)c3nc4c(c(C)nn4-c4ccccc4)c(=O)[nH]3)NC2=O)cc1`, the negative logarithm of the IC50 (pIC50) in [1] is 7.43. In addition, the Activity is listed as -32.59% in [2]; -18.75% in assay [3]; 18.66% in assay [4]; 79.11% in assay [5]; 56.84% in assay [6]; 198.49% in [7]. Moreover, the Activity was 222.48% in assay [8]; 295.04% in assay [9]; 32.29% in [10]; 4.98% in [11]; -46.76% in assay [12]; 98.02% in assay [13]. The Activity in assay [14] was 79.64%; in assay [15], -67.77%.

`O=C1NC(=O)C(c2ccccc2)(c2ccccc2)N1` [PHENYTOIN]: the Activity in [2] is recorded as -58.54%; in [3], -38.74%; in assay [4] it was 51.6%; in assay [5], 158.67%; in assay [6], 175.08%; in [7], 332.89%. Moreover, the Activity in assay [8] was 381.63%; in [9], 485.9%; in [10], 19.76%; in assay [11] it was -14.82%; in assay [12], -56.88%; in assay [13], 156.39%. In addition, the Activity in assay [14] was 92.87%; in assay [15], -81.35%.

On to `Cc1nn(-c2ccccc2)c2nc(CC(=O)N3NC(=O)/C(=C\c4ccccc4)N=C3c3ccc(Cl)cc3)[nH]c(=O)c12`, for which, in assay [1], the pIC50 was 7.10. For the same molecule, the Activity in assay [2] is reported as -28.52%; in [3], -17.33%; in assay [4] it was 0.29%; in assay [5] it was 55.11%; in assay [6], 68.09%; in [7], 117.95%. In addition, the Activity in [8] is reported as 175.43%; in assay [9], 264.98%; in assay [10], 34.99%; in assay [11] it was 34.85%; in assay [12], -46.88%; in [13], 191.86%. Besides, the Activity is on record as 40.05% in assay [14] and -45.51% in [15].

For `Cc1nn(-c2ccccc2)c2nc(C(=O)N3NC(=O)/C(=C/c4ccc(Cl)cc4)N=C3c3ccc(Cl)cc3)[nH]c(=O)c12`, the pIC50 in [1] is 7.71. The Activity in [2] is given as -37.61%; in [3], -21.45%; in assay [4], 37.32%; in assay [5], 89.78%; in [6] it was 54.1%; in assay [7], 225.84%. The Activity in assay [8] is on record as 233.86%; in assay [9], 313.77%; in assay [10] it was 41.15%; in assay [11], 4.62%; in [12] it was -63.24%; in assay [13], 144.08%. The Activity in assay [14] is 74.49%; in assay [15] it was -57.79%.

Take `COc1ccc(/C=C2/N=C(c3ccc(C)cc3)N(C(=O)Cc3nc4c(c(C)nn4-c4ccccc4)c(=O)[nH]3)NC2=O)cc1`: the pIC50 in [1] was 7.73. Besides, the Activity in [2] is -33%; in assay [3], -26.44%; in [4], 33.82%; in assay [5], 80.44%; in assay [6], 82.98%; in assay [7], 218.96%. Further, the Activity in [8] is recorded as 264.63%; in [9] it was 362.78%; in [10], 27.12%; in assay [11] it was 0.71%; in [12], -69.49%; in assay [13], 50.67%. The Activity is 71.88% in [14] and -50.42% in assay [15].

Regarding `COc1ccc(/C=C2\N=C(c3ccc(Cl)cc3)N(C(=O)c3nc4c(c(C)nn4-c4ccccc4)c(=O)[nH]3)NC2=O)cc1`, in assay [1], the negative logarithm of the IC50 (pIC50) was 7.60. Further, the Activity in assay [2] is listed as -40.42%; in [3] it was -22.51%; in assay [4], 14.87%; in [5], 71.11%; in assay [6], 46.81%; in [7] it was 190.77%. The Activity in [8] is listed as 245.46%; in assay [9], 330.62%; in assay [10], 20.25%; in assay [11] it was -4.74%; in [12], -67.54%; in assay [13], 150.97%. For the same molecule, the Activity is recorded as 87.03% in assay [14] and -66.54% in assay [15].

For the molecule `Cc1nn(-c2ccccc2)c2nc(CC(=O)N3NC(=O)/C(=C\c4ccc(Cl)cc4)N=C3c3ccccc3)[nH]c(=O)c12`, the pIC50 in assay [1] was 6.96. In addition, the Activity in assay [2] was -44.11%; in assay [3], -28.09%; in [4] it was 23.03%; in assay [5] it was 82.67%; in assay [6], 63.22%; in assay [7] it was 204.36%. The Activity was 248.78% in [8]; 327.42% in assay [9]; 20.33% in [10]; 0.12% in [11]; -74.39% in assay [12]; 170% in assay [13]. Besides, the values for the Activity in [14] and in assay [15] were 80.61% and -76.98%, respectively.

With `Cc1nn(-c2ccccc2)c2nc(C(=O)N3NC(=O)/C(=C/c4ccccc4)N=C3c3ccccc3)[nH]c(=O)c12`, the negative logarithm of the IC50 (pIC50) in [1] was 7.31. Also, the Activity is given as -30.24% in assay [2]; -16.31% in assay [3]; 13.12% in [4]; 67.11% in [5]; 78.42% in assay [6]; 138.76% in assay [7]. Also, the Activity was 229.32% in assay [8]; 314.32% in assay [9]; 28.9% in [10]; 12.39% in assay [11]; -72.13% in assay [12]; 154.11% in [13]. The values for the Activity in assay [14] and in assay [15] were 61.71% and -58.33%, respectively.

Take `Cc1nn(-c2ccccc2)c2nc(CC(=O)N3NC(=O)/C(=C\c4ccc(Cl)cc4)N=C3c3ccc(Cl)cc3)[nH]c(=O)c12`: the negative logarithm of the IC50 (pIC50) in assay [1] was 7.89. The Activity is listed as -25.05% in [2]; -13.39% in [3]; 0.58% in assay [4]; 45.78% in [5]; 69.3% in assay [6]; 126.51% in assay [7]. For the same molecule, the Activity in [8] is 181.99%; in assay [9], 239.87%; in assay [10], 54.18%; in assay [11] it was 35.86%; in [12] it was -60.61%; in assay [13] it was 146.06%. For the same molecule, the results for the Activity in assay [14] and in [15] were 82.22% and -58.56%, respectively.

Regarding `CS(=O)(=O)CCNCc1ccc(-c2ccc3ncnc(Nc4ccc(OCc5cccc(F)c5)c(Cl)c4)c3c2)o1` [LAPATINIB], the pIC50 in assay [1] is 7.34. For the same molecule, the Activity in assay [2] was -50.58%; in assay [3] it was -34.07%; in [4] it was 33.24%; in assay [5], 122.67%; in assay [6], 142.55%; in assay [7] it was 272.65%. Also, the Activity in assay [8] is reported as 346.9%; in assay [9], 425.44%; in assay [10] it was 12.11%; in [11], -8.6%; in [12] it was -57.67%; in assay [13], 172.32%. For the same molecule, the Activity in assay [14] is listed as 83.04%; in assay [15], -81.12%.
